# Experimental data collected from several papers.
# Each line is one published result; the experiments were not run side by side.
# CTSB: Cathepsin B (CTSB, Homo sapiens, UniProt P07858)
Compound,target,effect on,mode,method,pH,IC50 [nM]
CC1=NCCc2c1[nH]c1cc(O)ccc21,"Receptor-type tyrosine-protein phosphatase C (PTPRC, Homo sapiens, UniProt P08575)",enzyme activity,inhibitor,fluorescence,,14000
Nc1ncnc2c1ncn2[C@@H]1O[C@H](COP(=O)(O)OP(=O)(O)OP(=O)(O)O)[C@@H](O)[C@H]1O,"Heat shock cognate 71 kDa protein (HSPA8, Homo sapiens, UniProt P11142)",ligand displacement,,FP,,200
CC(C)C[C@H](NC(=O)[C@H]1O[C@@H]1C(=O)O)C(=O)NCCCCN=C(N)N,CTSB,enzyme activity,inhibitor,,,4
CC(C)C[C@H]1C(=O)N2CCC[C@H]2[C@]2(O)O[C@](NC(=O)[C@@H]3C=C4c5cccc6[nH]c(Br)c(c56)C[C@H]4N(C)C3)(C(C)C)C(=O)N12,"5-hydroxytryptamine receptor 7 (HTR7, Homo sapiens, UniProt P34969)",ligand displacement,,radioligand,,152
C[C@@H]1O[C@@H](OC[C@H]2O[C@@H](Oc3c(-c4ccc(O)c(O)c4)oc4cc(O)cc(O)c4c3=O)[C@H](O)[C@@H](O)[C@@H]2O)[C@H](O)[C@H](O)[C@H]1O,"Genome polyprotein, protease (ZIKV, UniProt A0A024B7W1)",enzyme activity,inhibitor,FRET,pH 7,104000
CC(C)N(C)[C@@H]1CC[C@H](N2CC[C@H](NC(=O)c3cccc(C(F)(F)F)c3)C2=O)[C@H](CS(=O)(=O)C(C)C)C1,"C-C chemokine receptor type 2 (CCR2, Homo sapiens, UniProt P41597)",cell-free assay,,,,0.3
C[C@H](N)Cn1ncc2ccc3c(c21)CCCO3,"Alpha-1A adrenergic receptor (Adra1a, Rattus norvegicus, UniProt P43140)",ligand displacement,,radioligand,,100000
CC(=O)c1cc(O)c2ccccc2c1O,"Genome polyprotein, methyltransferase (ZIKV, UniProt A0A024B7W1)",enzyme activity,inhibitor,TR-FRET,,12900
CC(C)[C@H](NC(=O)[C@H](CCCNC(=N)N)NC(=O)N[C@@H](Cc1ccccc1)C(=O)O)C(=O)N[C@H](C=O)CCCNC(=N)N,CTSB,enzyme activity,inhibitor,fluorescence,pH 5.5,8.22
N=C1CCCN1Cc1[nH]c(=O)[nH]c(=O)c1F,"Thymidine phosphorylase (Homo sapiens, UniProt P19971)",enzyme activity,inhibitor,,,9
CCCCCCCCCCCCCCCCOC[C@H](COP(=O)([O-])OCC[N+](C)(C)C)OC(C)=O,"Platelet-activating factor receptor (PTAFR, Homo sapiens, UniProt P25105)",ligand displacement,,radioligand,,0.25
Cc1ccc(-c2ncn(-c3ccc(Nc4nccc(-c5cccc(N6CCOCC6)c5)n4)cc3)n2)cn1,"Mitogen-activated protein kinase 10 (MAPK10, Homo sapiens, UniProt P53779)",enzyme activity,inhibitor,,,159
O=c1c2ccccc2[nH]c(=S)n1-c1ccccc1,CTSB,enzyme activity,inhibitor,,,76700
N#Cc1cc(F)cc(NS(=O)(=O)c2ccc(S(=O)(=O)F)c3c2CCCC3)c1,"RALB (Homo sapiens, UniProt P11234, Y82F)",cell-free assay,inhibitor,fluorescence,,69000
O=c1cc(-c2ccccc2)oc2c1ccc1occc12,"Cyclin-dependent kinase 2, with cyclin E1 (CDK2, Homo sapiens, UniProt P24941)",enzyme activity,inhibitor,ADP detection,,7900
